# Measurements reported in ChEMBL document CHEMBL1127440, “Structure-affinity relationship studies on 5-HT1A receptor ligands. 2. Heterobicyclic phenylpiperazines with N4-aralkyl substituents” (J Med Chem, 1994).
# pKi: −log10 of the molar value.
# Biological target: T1, 5-hydroxytryptamine receptor 1A (Rattus norvegicus, UniProt P19327)
# T1 sequence (P19327 whole entry): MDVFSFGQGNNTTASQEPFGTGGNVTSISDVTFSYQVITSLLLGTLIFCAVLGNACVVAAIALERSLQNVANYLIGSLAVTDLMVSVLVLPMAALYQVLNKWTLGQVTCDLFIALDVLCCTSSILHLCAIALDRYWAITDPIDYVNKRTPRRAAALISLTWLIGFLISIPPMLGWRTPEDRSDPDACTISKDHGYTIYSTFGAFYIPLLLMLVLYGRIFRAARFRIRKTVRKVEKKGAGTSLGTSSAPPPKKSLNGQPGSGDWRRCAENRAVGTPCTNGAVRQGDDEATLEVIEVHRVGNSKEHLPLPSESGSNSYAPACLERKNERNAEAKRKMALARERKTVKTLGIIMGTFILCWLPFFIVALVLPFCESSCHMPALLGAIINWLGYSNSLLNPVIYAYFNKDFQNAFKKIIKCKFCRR
# Assay: Binding affinity to displace [3H]2-(di-N-propylamino)-8-hydroxy-tetralin from 5-hydroxytryptamine 1A (5-HT1A) receptor in rat frontal cortex homogenates
# Assay type: tissue-based
# Method in brief: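 Rat frontal cortex homogenate; [3H]-8-OH-DPAT displaced from specific 5-HT1A sites. Each compound was tested at four to six concentrations in triplicate per assay. Three to six independent assays were run per compound. Ki ± SEM (nM) reported.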
row,Compound,pKi
1,c1ccc(CCN2CCN(c3cccc4c3OCCO4)CC2)cc1,9.33
2,O=C(CCCN1CCN(c2cccc3ccoc23)CC1)c1ccc(F)cc1,9.00
3,c1ccc(CN2CCN(c3cccc4ccoc34)CC2)cc1,7.66
4,O=C(CCCN1CCN(c2cccc3c2OCCO3)CC1)c1ccccc1,9.17
5,c1ccc(OCCN2CCN(c3cccc4c3OCCO4)CC2)cc1,9.14
6,c1ccc2c(c1)OCC(CN1CCN(c3cccc4c3OCCO4)CC1)O2 (stereo not drawn),8.40
7,c1ccc(CCCCN2CCN(c3cccc4c3OCCO4)CC2)cc1,9.49
8,c1ccc(OCCN2CCN(c3cccc4ccoc34)CC2)cc1,9.34
9,O=C(CCCN1CCN(c2cccc3c2OCCO3)CC1)c1ccc(F)cc1,8.85
10,c1ccc(CCN2CCN(c3cccc4ccoc34)CC2)cc1,9.43
11,c1ccc(OCCCN2CCN(c3cccc4c3OCCO4)CC2)cc1,9.02
12,c1ccc(OCCCN2CCN(c3cccc4ccoc34)CC2)cc1,9.07
13,O=C(NCCN1CCN(c2cccc3ccoc23)CC1)c1ccc(F)cc1,9.82
14,O=C(NCCN1CCN(c2cccc3c2OCCO3)CC1)c1ccc(F)cc1,9.52
15,O=C(NCCN1CCN(c2cccc3ccoc23)CC1)C1CCCCC1,9.70
16,c1ccc(CN2CCN(c3cccc4c3OCCO4)CC2)cc1,7.55
17,O=C(NCCN1CCN(c2cccc3c2OCCO3)CC1)C1CCCCC1,9.36
18,c1ccc2c(c1)OCC(CN1CCN(c3cccc4ccoc34)CC1)O2 (stereo not drawn),8.24
